Reference: ChEMBL document CHEMBL1155274, “Synthesis of some novel pyrazolo[3,4-b]pyridine and pyrazolo[3,4-d]pyrimidine derivatives bearing 5,6-diphenyl-1,2,4-triazine moiety as potential antimicrobial agents” (Eur J Med Chem, 2009)
In brackets after ≈: the same amount, converted by molar mass.

Legend:
[1] = system: Staphylococcus aureus; experiment: Antimicrobial activity against Staphylococcus aureus MTCCB 737 at 100 ug/mL after 16 to 20 hrs by disk diffusion method; format: functional; conditions: read-out: IZ
In short: (§1)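 Nutrient agar disc diffusion against bacterial strains, compounds in DMSO at a single test concentration. DMSO blank; tetracycline as reference drug. Plates incubated 16–20 h at 37 °C, and the inhibition zone was measured.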

[2] = system: Staphylococcus epidermidis; experiment: Antimicrobial activity against Staphylococcus epidermidis MTCCB 1824 at 100 ug/mL after 16 to 20 hrs by disk diffusion method; format: functional; conditions: read-out: IZ; in short: as §1
[3] = system: Alternaria alternata; experiment: Antimicrobial activity against Alternaria alternata at 100 ug/mL after 3 to 4 days by disk diffusion method; conditions: read-out: IZ
[4] = system: Escherichia coli; experiment: Antimicrobial activity against Escherichia coli MTCCB 1652 at 100 ug/mL after 16 to 20 hrs by disk diffusion method; format: functional; conditions: read-out: IZ; in short: as §1
[5] = system: Aspergillus niger; experiment: Antimicrobial activity against Aspergillus niger at 100 ug/mL after 3 to 4 days by disk diffusion method; conditions: read-out: IZ
[6] = system: Aspergillus fumigatus; experiment: Antimicrobial activity against Aspergillus fumigatus at 100 ug/mL after 3 to 4 days by disk diffusion method; conditions: read-out: IZ
[7] = system: Escherichia coli; experiment: Antimicrobial activity against Escherichia coli MTCCB 1652 after 24 hrs by serial dilution method; format: functional; conditions: MTCCB 1652, 24 h
In short: (§2)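 Tube serial dilution in nutrient broth at compound levels of 6.25, 12.5, 25, 50 and 100. Each tube received standardized microbial suspension (10^7 cells/mL) and was incubated 24 h at 37 °C. MIC was the lowest concentration preventing growth, i.e. maintaining or reducing inoculum viability.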

[8] = system: Staphylococcus aureus; experiment: Antimicrobial activity against Staphylococcus aureus MTCCB 737 after 24 hrs by serial dilution method; format: functional; conditions: MTCCB 737, 24 h; in short: as §2
[9] = system: Alternaria alternata; experiment: Antimicrobial activity against Alternaria alternata after 24 hrs by serial dilution method; format: functional; in short: as §2
[10] = system: Aspergillus niger; experiment: Antimicrobial activity against Aspergillus niger after 24 hrs by serial dilution method; format: functional; in short: as §2
[11] = system: Artemia salina; experiment: Toxicity against Artemia salina assessed as number of the nauplii died after 24 hrs; format: organism-based; conditions: in vivo
In short: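 Artemia salina eggs were hatched in sea salt water (38 g/L) at 37 °C for 48 h with constant oxygen to give nauplii. Stocks were 10 mg per 2 mL DMSO, and five dilutions were run in triplicate with about 10 nauplii per vial. A DMSO-only vial served as control.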

[12] = system: Aspergillus fumigatus; experiment: Antimicrobial activity against Aspergillus fumigatus at 30 ug/mL after 3 to 4 days by disk diffusion method; conditions: read-out: IZ
[13] = system: Alternaria alternata; experiment: Antimicrobial activity against Alternaria alternata at 30 ug/mL after 3 to 4 days by disk diffusion method; conditions: read-out: IZ
[14] = system: Aspergillus niger; experiment: Antimicrobial activity against Aspergillus niger at 30 ug/mL after 3 to 4 days by disk diffusion method; conditions: read-out: IZ
[15] = system: Escherichia coli; experiment: Antimicrobial activity against Escherichia coli MTCCB 1652 at 30 ug/mL after 16 to 20 hrs by disk diffusion method; format: functional; conditions: read-out: IZ
In short: (§3)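 Nutrient agar disc diffusion against S. aureus MTCCB 737, S. epidermidis MTCCB 1824 and E. coli MTCCB 1652. Tetracycline served as the standard drug, and DMSO served as the blank. The inhibition zone was measured after 16–20 h at 37 °C.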

[16] = system: Staphylococcus epidermidis; experiment: Antimicrobial activity against Staphylococcus epidermidis MTCCB 1824 at 30 ug/mL after 16 to 20 hrs by disk diffusion method; format: functional; conditions: read-out: IZ; in short: as §3
[17] = system: Staphylococcus aureus; experiment: Antimicrobial activity against Staphylococcus aureus MTCCB 737 at 30 ug/mL after 16 to 20 hrs by disk diffusion method; format: functional; conditions: read-out: IZ; in short: as §3

Row | Compound | zone of inhibition at 100 µg/mL [1] [mm] | zone of inhibition at 100 µg/mL [2] [mm] | zone of inhibition at 100 µg/mL [3] [mm] | zone of inhibition at 100 µg/mL [4] [mm] | zone of inhibition at 100 µg/mL [5] [mm] | zone of inhibition at 100 µg/mL [6] [mm] | MIC [7] [µg/mL] | MIC [8] [µg/mL] | MIC [9] [µg/mL] | MIC [10] [µg/mL] | LC50 [11] [ppm] | zone of inhibition at 30 µg/mL [12] [mm] | zone of inhibition at 30 µg/mL [13] [mm] | zone of inhibition at 30 µg/mL [14] [mm] | zone of inhibition at 30 µg/mL [15] [mm] | zone of inhibition at 30 µg/mL [16] [mm] | zone of inhibition at 30 µg/mL [17] [mm]
1 | CSc1nn(-c2nnc(-c3ccccc3)c(-c3ccccc3)n2)c2nc(C)c3c(=O)[nH]cnc3c12 | 17 | 17 | 12 | 10 | 10 | 11 |  |  |  |  |  |  |  |  |  |  | 
2 | Nc1nc(=S)[nH]c2nn(-c3nnc(-c4ccccc4)c(-c4ccccc4)n3)c(N)c12 | 9 | 11 | 2 | 13 | 7 | 11 |  |  |  |  |  |  |  |  |  |  | 
3 | CSC(Nc1c(C#N)c(SC)nn1-c1nnc(-c2ccccc2)c(-c2ccccc2)n1)=C(C#N)C#N | 17 | 21 | 8 | 11 | 6 | 9 |  |  |  |  |  |  |  |  |  |  | 
4 | CSc1nn(-c2nnc(-c3ccccc3)c(-c3ccccc3)n2)c(N)c1C#N | 12 | 7 | 0 | 3 | 6 | 8 |  |  |  |  |  |  |  |  |  |  | 
5 | CSc1nn(-c2nnc(-c3ccccc3)c(-c3ccccc3)n2)c2nc(C)c(C#N)c(N)c12 | 19 | 16 | 5 | 12 | 7 | 6 |  |  |  |  |  |  |  |  |  |  | 
6 | Cc1nc2c(c(=O)[nH]1)c1nnc(C)c(=O)n1n2-c1nnc(-c2ccccc2)c(-c2ccccc2)n1 | 28 | 26 | 16 | 29 | 15 | 19 | 12.5 (≈ 27 µM) | 25 (≈ 53.9 µM) | 50 (≈ 108 µM) | 25 (≈ 53.9 µM) | 6.49 |  |  |  |  |  | 
7 | N#Cc1c(N)nn2c(N)c3c(nc12)n(-c1nnc(-c2ccccc2)c(-c2ccccc2)n1)n1c(=O)c2ccccc2nc31 | 26 | 23 | 19 | 20 | 19 | 21 | > 100 | 50 (≈ 88.9 µM) | 50 (≈ 88.9 µM) | > 100 | 1.39 |  |  |  |  |  | 
8 | CC(=O)c1c(-c2ccccc2)nc2c3c(nn2-c2nnc(-c4ccccc4)c(-c4ccccc4)n2)N(c2ccccc2)C(C)=Nc13 | 18 | 13 | 9 | 10 | 7 | 3 |  |  |  |  |  |  |  |  |  |  | 
9 | CSc1nn(-c2nnc(-c3ccccc3)c(-c3ccccc3)n2)c2nc(-c3ccccc3)c3c(C)c(C#N)c(N)nc3c12 | 25 | 22 | 9 | 19 | 11 | 16 | 25 (≈ 43.3 µM) | 50 (≈ 86.6 µM) | > 100 | > 100 | 0.58 |  |  |  |  |  | 
10 | CSc1nn(-c2nnc(-c3ccccc3)c(-c3ccccc3)n2)c2nc(C)[nH]c(=O)c12 | 14 | 11 | 10 | 5 | 9 | 12 |  |  |  |  |  |  |  |  |  |  | 
11 | CSc1nn(-c2nnc(-c3ccccc3)c(-c3ccccc3)n2)c2nc3c(C#N)c(N)nn3c(N)c12 | 24 | 22 | 16 | 17 | 18 | 22 | > 100 | 50 (≈ 102 µM) | 25 (≈ 50.9 µM) | 25 (≈ 50.9 µM) | 2.31 |  |  |  |  |  | 
12 | Cc1nc2c(c(=O)[nH]1)c1nnc(-c3ccccc3)n1n2-c1nnc(-c2ccccc2)c(-c2ccccc2)n1 | 27 | 27 | 8 | 26 | 12 | 17 | 25 (≈ 50.2 µM) | 50 (≈ 100 µM) | 50 (≈ 100 µM) | 50 (≈ 100 µM) | 3.54 |  |  |  |  |  | 
13 | Cc1nc2c(c(NN)nn2-c2nnc(-c3ccccc3)c(-c3ccccc3)n2)c(=O)[nH]1 | 18 | 10 | 13 | 8 | 11 | 10 |  |  |  |  |  |  |  |  |  |  | 
14 | CSc1nn(-c2nnc(-c3ccccc3)c(-c3ccccc3)n2)c2nc(-c3ccccc3)c(C(C)=O)c(N)c12 | 16 | 18 | 5 | 13 | 4 | 10 |  |  |  |  |  |  |  |  |  |  | 
15 | S=c1nc2c3c(n(-c4nnc(-c5ccccc5)c(-c5ccccc5)n4)nc3[nH]1)N=C(c1ccccc1)N2 | 16 | 13 | 5 | 9 | 11 | 9 |  |  |  |  |  |  |  |  |  |  | 
16 | O=C(O)c1cc(O)c(O)c(O)c1 [GALLIC ACID] |  |  |  |  |  |  |  |  |  |  | 4.53 |  |  |  |  |  | 
17 | CC(=O)N1CCN(c2ccc(OCC3COC(Cn4ccnc4)(c4ccc(Cl)cc4Cl)O3)cc2)CC1 (configuration not stated) [KETOCONAZOLE] |  |  |  |  |  |  |  |  | 6.25 (≈ 11.8 µM) | 6.25 (≈ 11.8 µM) |  | 18 | 21 | 20 |  |  | 
18 | CN(C)[C@@H]1C(O)=C(C(N)=O)C(=O)[C@@]2(O)C(O)=C3C(=O)c4c(O)cccc4[C@@](C)(O)[C@H]3C[C@@H]12 [TETRACYCLINE] |  |  |  |  |  |  | 12.5 (≈ 28.1 µM) | 6.25 (≈ 14.1 µM) |  |  |  |  |  |  | 28 | 25 | 30
19 | BLEOMYCIN |  |  |  |  |  |  |  |  |  |  | 0.41 |  |  |  |  |  | 
